Assay [1] relates to Rattus norvegicus. In words: Androgenic activity in ORX rat model assessed as increase in ventral prostate weight at 300 mg/kg, po administered 4 days relative to sham-treated control. Type of assay: functional, Prostate gland. In short, it runs like this:
(§1)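 Young (immature) rats castrated, left untreated one week, then dosed daily for four days (test agents orally; testosterone propionate subcutaneously). Untreated ORX and sham-operated rats as controls. Levator ani (anabolic) and ventral prostate (androgenic) weights normalised to body weight; activity % = (W/BW treated − W/BW ORX)/(W/BW sham − W/BW ORX) × 100; A50 = dose giving 50% activity.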

Assay [2] concerns the target T1, Estrogen receptor (Homo sapiens) (UniProt P03372).
T1 sequence (whole entry): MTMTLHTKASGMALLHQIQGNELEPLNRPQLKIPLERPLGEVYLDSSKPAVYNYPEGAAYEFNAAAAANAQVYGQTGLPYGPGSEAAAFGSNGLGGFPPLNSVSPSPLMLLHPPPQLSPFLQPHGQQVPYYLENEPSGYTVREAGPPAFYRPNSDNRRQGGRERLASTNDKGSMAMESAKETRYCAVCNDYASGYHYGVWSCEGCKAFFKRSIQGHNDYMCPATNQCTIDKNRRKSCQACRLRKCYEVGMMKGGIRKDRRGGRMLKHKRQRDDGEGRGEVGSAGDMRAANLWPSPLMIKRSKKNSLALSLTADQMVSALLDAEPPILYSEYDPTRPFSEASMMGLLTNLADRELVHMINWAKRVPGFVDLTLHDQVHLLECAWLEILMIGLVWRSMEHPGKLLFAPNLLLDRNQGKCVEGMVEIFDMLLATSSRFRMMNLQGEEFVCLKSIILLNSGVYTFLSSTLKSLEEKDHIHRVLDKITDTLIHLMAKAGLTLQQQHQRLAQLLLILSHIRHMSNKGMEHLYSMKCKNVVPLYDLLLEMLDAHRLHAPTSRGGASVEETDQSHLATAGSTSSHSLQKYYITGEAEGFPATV
Briefly: Binding affinity to estrogen receptor up to 10 uM by competitive binding assay.

Assay [3] deals with Rattus norvegicus. In words: Androgenic activity in ORX rat model assessed as ventral prostate weight at 30 mg/kg, po administered 4 days relative to sham-treated control. The format is functional, Prostate gland. In short, it runs like this:
as §1

The subject of assay [4] is Rattus norvegicus. Briefly: Anabolic activity in po dosed ORX rat model assessed as maximum effect on levator ani muscle weight administered 4 days relative to sham-treated control. Type of assay: functional. In short, it runs like this:
as §1

In assay [5] the test system is Rattus norvegicus. In words: Anabolic activity in po dosed ORX rat model assessed as dose required to induce 50% effect on levator ani muscle weight administered 4 days. The format is functional. In short, it runs like this:
as §1

For assay [6], the species on record is Rattus norvegicus. Briefly: Cardioprotective activity in ORX rat model assessed as decrease in triglycerides level relative to control. Type of assay: functional. Further details: scale not given: the % may be the effect or the level left. In short, it runs like this:
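Rats castrated at six months of age, dosed orally at 30 mg/kg/day for three months; serum triglycerides and total cholesterol measured versus untreated ORX rats.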

In assay [7] the target is T2, Glucocorticoid receptor (Homo sapiens) (UniProt P04150).
T2 sequence (whole entry): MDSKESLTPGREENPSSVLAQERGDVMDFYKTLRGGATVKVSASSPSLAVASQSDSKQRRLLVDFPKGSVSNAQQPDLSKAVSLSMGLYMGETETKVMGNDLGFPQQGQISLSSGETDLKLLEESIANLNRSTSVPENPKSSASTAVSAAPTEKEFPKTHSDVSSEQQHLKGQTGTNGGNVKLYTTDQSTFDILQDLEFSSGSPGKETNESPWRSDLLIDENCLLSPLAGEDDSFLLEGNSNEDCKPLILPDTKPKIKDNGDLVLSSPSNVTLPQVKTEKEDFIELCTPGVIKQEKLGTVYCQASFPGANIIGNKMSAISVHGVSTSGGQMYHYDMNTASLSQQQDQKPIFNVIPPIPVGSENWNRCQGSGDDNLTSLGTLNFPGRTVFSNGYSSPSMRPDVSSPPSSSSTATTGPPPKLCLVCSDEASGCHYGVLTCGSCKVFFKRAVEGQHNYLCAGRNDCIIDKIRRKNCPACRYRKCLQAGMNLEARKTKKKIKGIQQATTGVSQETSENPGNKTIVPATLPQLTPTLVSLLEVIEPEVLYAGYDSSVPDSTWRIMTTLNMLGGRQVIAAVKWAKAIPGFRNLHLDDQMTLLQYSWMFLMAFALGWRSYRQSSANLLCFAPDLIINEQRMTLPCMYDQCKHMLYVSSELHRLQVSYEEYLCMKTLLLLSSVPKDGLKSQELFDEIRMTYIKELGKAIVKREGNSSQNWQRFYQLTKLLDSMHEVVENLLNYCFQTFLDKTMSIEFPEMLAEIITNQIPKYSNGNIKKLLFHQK
In words: Binding affinity to glucocorticoid receptor up to 10 uM by competitive binding assay.

Activity calls are given as the source filed them. The calls are words filed in the database; no cut-off is given here.

The text below walks through data of ChEMBL document CHEMBL2176865, “Discovery of diarylhydantoins as new selective androgen receptor modulators” (J Med Chem, 2012).

As to `CN1C(=O)N(c2ccc(C#N)c(C(F)(F)F)c2)C(=O)[C@@]1(C)c1ccc(O)cc1`, the Activity is 50% in the assay on Rattus norvegicus [1]; 25% with Rattus norvegicus [3]; 80% in the assay with Rattus norvegicus [4]; 0.5 mg/kg in the assay on Rattus norvegicus [5]; 30% in the assay listed under Rattus norvegicus [6]. Further, the outcome in assay [2] and in assay [7] was inactive.
